Results gathered from unrelated publications.
Lines come from different studies, so protocols differ.
Target: Insulin-like growth factor 1 receptor (IGF1R, Homo sapiens, UniProt P08069)

The inhibition of `Cn1cc(-c2cccc(N3CCc4c(sc5c4CC(C)(C)C5)C3=O)c2CO)cc(Nc2ccncn2)c1=O` is reported as 3% (enzyme activity, inhibitor; 1 µM).
The remaining activity of `CC(C)(C)c1cc(C=C(C#N)C#N)cc(Br)c1O` is reported as 96.6% (enzyme activity, inhibitor; 0.5 µM).
`Cc1nn(C)cc1-c1nc2c(N3CCN(Cc4ccc(Cl)cc4)CC3)c(Cl)cnc2[nH]1` has a remaining binding of 100% (binding, competition with immobilised ligand; 1 µM).
With `Cn1cncc1[C@](O)(COc1ccc(C#N)cc1-c1ccc(OC(F)(F)F)cc1)c1ccc(C#N)cc1` the remaining binding was 92% (cell-free assay, competition with immobilised ligand; 1 µM).
With `C#Cc1n[nH]c2c(-c3cn([C@@H](C)c4ccccn4)c(=O)[nH]c3=O)cc(F)cc12` the inhibition was 8.7% (enzyme activity, inhibitor; 0.1 µM).
For `COc1ncccc1-c1cnn2ccc(N3CCN(C(=O)OC(C)C)CC3)nc12`, the remaining binding was 100% (binding, competition with immobilised ligand; 1 µM).
The inhibition of `Cn1cc(-c2cc(F)cc(N3CCn4c(cc5c4CCCC5)C3=O)c2CO)cc(Nc2ccc(N3CCN(C4COC4)CC3)cn2)c1=O` is reported as 4% (enzyme activity, inhibitor; 0.1 µM).
The inhibition of `C#Cc1n[nH]c2c(-c3cn([C@@H](C)c4ccccc4)c(=O)[nH]c3=O)cc(F)cc12` is reported as 7.8% (enzyme activity, inhibitor; 0.1 µM).
`Nc1ncc(-c2nc(N3CCOCC3)nc(N3CCOCC3)n2)c(C(F)F)n1` gave a remaining binding of 78% (cell-free assay, competition with immobilised ligand; 10 µM).
`O=c1[nH]c2ccccc2n1C1CCN(Cc2ccc(-c3[nH]c4cc5ncnc5cc4nc3-c3ccccc3)cc2)CC1` gave a remaining signal of 91.2% (cell-free assay; 0.5 µM).
